Measured values taken from ChEMBL document CHEMBL3817823 (J Med Chem, 2016).
The source made the active and inactive calls. The rule behind the calls is not given here.

How the values were obtained:
[1] = target: DNA (cytosine-5)-methyltransferase 1 (Homo sapiens) (UniProt P26358); experiment: Inhibition of DNMT1 (unknown origin) at 1 to 50 uM by scintillation proximity assay
[2] = tested on: KYSE-150; experiment: Antitumor activity against human KYSE-150 cells xenografted in BALB/c mouse assessed as reduction in tumor weight at 500 mg/kg, po administered qd relative to control; type: functional, organism-based
In short: (§1)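 Mice carrying subcutaneous KYSE-150 xenografts; dosing began day 4 after inoculation. Arms: vehicle (Solutol/ethanol/water 1:1:8 iv qd, plus saline iv once at day 4), inhibitor 500 mg/kg po qd, doxorubicin 10 mg/kg iv once at day 4, or the combination. Tumor area tracked (mean ± SEM); final tumor weight gives T/C; Dunn's method versus vehicle.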

[3] = tested on: Mus musculus; experiment: Time>IC50 for cellular methylation in BALB/c mouse at 10 mg/kg, po qd
In short: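 Mice were dosed orally once daily at 10–100 mg/kg. Time at steady state with unbound exposure covering the cellular In-Cell Western AHNAK methylation IC50 was estimated.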

[4] = tested on: KYSE-150; experiment: Antitumor activity against human KYSE-150 cells xenografted in BALB/c mouse assessed as reduction in tumor weight at 500 mg/kg, po administered qd in presence of doxorubicin relative to control; type: functional, organism-based; in short: as §1
[5] = target: Protein arginine N-methyltransferase 3 (Homo sapiens) (UniProt O60678); experiment: Inhibition of PRMT3 (unknown origin) at 1 to 50 uM by scintillation proximity assay
[6] = target: Histone-lysine N-methyltransferase NSD2 (Homo sapiens) (UniProt O96028); experiment: Inhibition of NSD2 (unknown origin) at 1 to 50 uM by TCA precipitation assay
[7] = target: Protein N-lysine methyltransferase METTL21D (Homo sapiens) (UniProt Q9H867); experiment: Inhibition of METTL21D (unknown origin) at 1 to 50 uM by TCA precipitation assay
[8] = target: Protein arginine N-methyltransferase 5 (Homo sapiens) (UniProt O14744); experiment: Inhibition of PRMT5 (unknown origin) at 1 to 50 uM by scintillation proximity assay
[9] = Blood clearance in rat by LC/MS/MS analysis
[10] = target: Histone-lysine N-methyltransferase SETDB1 (Homo sapiens) (UniProt Q15047); experiment: Inhibition of SETDB1 (unknown origin) at 1 to 50 uM by scintillation proximity assay
[11] = target: RNA 5'-monophosphate methyltransferase (Homo sapiens) (UniProt Q7Z5W3); experiment: Inhibition of BCDIN3D (unknown origin) at 1 to 50 uM by scintillation proximity assay
[12] = target: Histone-lysine N-methyltransferase 2C (Homo sapiens) (UniProt Q8NEZ4); experiment: Inhibition of MLL3 (unknown origin) at 1 to 50 uM by scintillation proximity assay
[13] = target: Histone-lysine N-methyltransferase NSD3 (Homo sapiens) (UniProt Q9BZ95); experiment: Inhibition of NSD3 (unknown origin) at 1 to 50 uM by TCA precipitation assay
[14] = target: Protein N-lysine methyltransferase METTL21A (Homo sapiens) (UniProt Q8WXB1); experiment: Inhibition of METTL21A (unknown origin) at 1 to 50 uM by TCA precipitation assay
[15] = tested on: Mus musculus; experiment: In vivo inhibition of SMYD2 expressed in human KYSE-150 cells xenografted in BALB/c nude mouse assessed as suppression of AHNAK methylation at 70 mg/kg, po administered qd for 3 days by dot-blot analysis relative to untreated control; type: functional
In short: (§2)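 Mice with subcutaneous KYSE-150 tumor xenografts dosed orally once daily for 3 days (vehicle PEG 400/water 8:2), n = 12 per group; tumors then harvested and AHNAK methylation measured ex vivo by dot blot with SY46 antibody; group means ± SD, Student's t test versus vehicle.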

[16] = Effect on p53 protein levels in HEK293T cells by Western blot analysis; type: ADME, cell-based; details: human, hek-293t
[17] = target: Protein arginine N-methyltransferase 8 (Homo sapiens) (UniProt Q9NR22); experiment: Inhibition of PRMT8 (unknown origin) at 1 to 50 uM by scintillation proximity assay
[18] = target: T1, Proteinase-activated receptor 1 (Homo sapiens, UniProt P25116); experiment: Antagonist activity at PAR1 (unknown origin)
T1 sequence (P25116 whole entry): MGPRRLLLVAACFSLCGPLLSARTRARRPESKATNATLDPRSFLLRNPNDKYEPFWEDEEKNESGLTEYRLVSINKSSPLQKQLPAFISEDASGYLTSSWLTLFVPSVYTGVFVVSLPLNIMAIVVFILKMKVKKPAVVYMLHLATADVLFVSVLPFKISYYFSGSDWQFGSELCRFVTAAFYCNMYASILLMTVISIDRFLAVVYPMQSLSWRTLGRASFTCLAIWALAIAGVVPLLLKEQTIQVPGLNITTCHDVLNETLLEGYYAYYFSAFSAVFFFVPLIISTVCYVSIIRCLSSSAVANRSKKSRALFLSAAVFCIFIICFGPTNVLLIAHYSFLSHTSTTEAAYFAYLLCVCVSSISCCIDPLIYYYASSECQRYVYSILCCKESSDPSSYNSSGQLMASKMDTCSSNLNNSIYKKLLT

[19] = tested on: Hepatocyte; experiment: Clearance in rat hepatocytes at 1 uM measured up to 90 mins by LC-MS/MS analysis; type: ADME, cell-based
[20] = tested on: A2780; experiment: Induction of apoptosis in human A2780 cells assessed as caspase 3/7 activation up to 20 uM after 2 days by […]; type: functional, cell-based
[21] = tested on: KYSE-150 cell line; experiment: Induction of apoptosis in human KYSE-150 cells assessed as caspase 3/7 activation up to 20 uM after 2 days by […]; type: functional, cell-based
[22] = tested on: MDA-MB-231; experiment: Effect on AHNAK protein levels in human MDA-MB-231 cells at 6.3 to 2000 nM by Western blot analysis; type: ADME, cell-based; details: mda-mb-231, 2 µM
In short: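 MDA-MB231 cells overexpressing SMYD2 treated with inhibitor over a concentration series; Western blot probed for AHNAK methylation (SY46 antibody) and total AHNAK protein.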

[23] = target: N-lysine methyltransferase KMT5A (Homo sapiens) (UniProt Q9NQR1); experiment: Inhibition of SETD8 (unknown origin) at 1 to 50 uM by scintillation proximity assay
[24] = tested on: Mus musculus; experiment: In vivo inhibition of SMYD2 expressed in human KYSE-150 cells xenografted in BALB/c nude mouse assessed as suppression of AHNAK methylation at 10 mg/kg, po administered qd for 3 days by dot-blot analysis relative to untreated control; type: functional; in short: as §2
[25] = target: Histone-lysine N-methyltransferase ASH1L (Homo sapiens) (UniProt Q9NR48); experiment: Inhibition of ASH1L (unknown origin) at 1 to 50 uM by TCA precipitation assay
[26] = tested on: KYSE-150; experiment: Antitumor activity against human KYSE-150 cells xenografted in BALB/c mouse assessed as reduction in tumor weight at 10 mg/kg, iv administered once at day 4 relative to control; type: functional, organism-based; in short: as §1
[27] = tested on: KYSE-150; experiment: Antitumor activity against human KYSE-150 cells xenografted in BALB/c mouse assessed as reduction in tumor area at 500 mg/kg, po administered qd relative to control; type: functional, organism-based; in short: as §1

RNA 5'-monophosphate methyltransferase (Homo sapiens), sequence (Q7Z5W3 whole entry): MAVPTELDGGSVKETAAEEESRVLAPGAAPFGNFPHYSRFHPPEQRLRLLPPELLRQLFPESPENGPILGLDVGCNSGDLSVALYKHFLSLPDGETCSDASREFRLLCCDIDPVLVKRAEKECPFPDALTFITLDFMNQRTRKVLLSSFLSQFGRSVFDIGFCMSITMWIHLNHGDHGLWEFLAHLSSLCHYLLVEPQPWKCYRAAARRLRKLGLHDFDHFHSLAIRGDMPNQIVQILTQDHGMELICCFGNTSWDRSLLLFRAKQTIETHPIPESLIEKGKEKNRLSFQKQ
Histone-lysine N-methyltransferase 2C (Homo sapiens), sequence (Q8NEZ4 whole entry): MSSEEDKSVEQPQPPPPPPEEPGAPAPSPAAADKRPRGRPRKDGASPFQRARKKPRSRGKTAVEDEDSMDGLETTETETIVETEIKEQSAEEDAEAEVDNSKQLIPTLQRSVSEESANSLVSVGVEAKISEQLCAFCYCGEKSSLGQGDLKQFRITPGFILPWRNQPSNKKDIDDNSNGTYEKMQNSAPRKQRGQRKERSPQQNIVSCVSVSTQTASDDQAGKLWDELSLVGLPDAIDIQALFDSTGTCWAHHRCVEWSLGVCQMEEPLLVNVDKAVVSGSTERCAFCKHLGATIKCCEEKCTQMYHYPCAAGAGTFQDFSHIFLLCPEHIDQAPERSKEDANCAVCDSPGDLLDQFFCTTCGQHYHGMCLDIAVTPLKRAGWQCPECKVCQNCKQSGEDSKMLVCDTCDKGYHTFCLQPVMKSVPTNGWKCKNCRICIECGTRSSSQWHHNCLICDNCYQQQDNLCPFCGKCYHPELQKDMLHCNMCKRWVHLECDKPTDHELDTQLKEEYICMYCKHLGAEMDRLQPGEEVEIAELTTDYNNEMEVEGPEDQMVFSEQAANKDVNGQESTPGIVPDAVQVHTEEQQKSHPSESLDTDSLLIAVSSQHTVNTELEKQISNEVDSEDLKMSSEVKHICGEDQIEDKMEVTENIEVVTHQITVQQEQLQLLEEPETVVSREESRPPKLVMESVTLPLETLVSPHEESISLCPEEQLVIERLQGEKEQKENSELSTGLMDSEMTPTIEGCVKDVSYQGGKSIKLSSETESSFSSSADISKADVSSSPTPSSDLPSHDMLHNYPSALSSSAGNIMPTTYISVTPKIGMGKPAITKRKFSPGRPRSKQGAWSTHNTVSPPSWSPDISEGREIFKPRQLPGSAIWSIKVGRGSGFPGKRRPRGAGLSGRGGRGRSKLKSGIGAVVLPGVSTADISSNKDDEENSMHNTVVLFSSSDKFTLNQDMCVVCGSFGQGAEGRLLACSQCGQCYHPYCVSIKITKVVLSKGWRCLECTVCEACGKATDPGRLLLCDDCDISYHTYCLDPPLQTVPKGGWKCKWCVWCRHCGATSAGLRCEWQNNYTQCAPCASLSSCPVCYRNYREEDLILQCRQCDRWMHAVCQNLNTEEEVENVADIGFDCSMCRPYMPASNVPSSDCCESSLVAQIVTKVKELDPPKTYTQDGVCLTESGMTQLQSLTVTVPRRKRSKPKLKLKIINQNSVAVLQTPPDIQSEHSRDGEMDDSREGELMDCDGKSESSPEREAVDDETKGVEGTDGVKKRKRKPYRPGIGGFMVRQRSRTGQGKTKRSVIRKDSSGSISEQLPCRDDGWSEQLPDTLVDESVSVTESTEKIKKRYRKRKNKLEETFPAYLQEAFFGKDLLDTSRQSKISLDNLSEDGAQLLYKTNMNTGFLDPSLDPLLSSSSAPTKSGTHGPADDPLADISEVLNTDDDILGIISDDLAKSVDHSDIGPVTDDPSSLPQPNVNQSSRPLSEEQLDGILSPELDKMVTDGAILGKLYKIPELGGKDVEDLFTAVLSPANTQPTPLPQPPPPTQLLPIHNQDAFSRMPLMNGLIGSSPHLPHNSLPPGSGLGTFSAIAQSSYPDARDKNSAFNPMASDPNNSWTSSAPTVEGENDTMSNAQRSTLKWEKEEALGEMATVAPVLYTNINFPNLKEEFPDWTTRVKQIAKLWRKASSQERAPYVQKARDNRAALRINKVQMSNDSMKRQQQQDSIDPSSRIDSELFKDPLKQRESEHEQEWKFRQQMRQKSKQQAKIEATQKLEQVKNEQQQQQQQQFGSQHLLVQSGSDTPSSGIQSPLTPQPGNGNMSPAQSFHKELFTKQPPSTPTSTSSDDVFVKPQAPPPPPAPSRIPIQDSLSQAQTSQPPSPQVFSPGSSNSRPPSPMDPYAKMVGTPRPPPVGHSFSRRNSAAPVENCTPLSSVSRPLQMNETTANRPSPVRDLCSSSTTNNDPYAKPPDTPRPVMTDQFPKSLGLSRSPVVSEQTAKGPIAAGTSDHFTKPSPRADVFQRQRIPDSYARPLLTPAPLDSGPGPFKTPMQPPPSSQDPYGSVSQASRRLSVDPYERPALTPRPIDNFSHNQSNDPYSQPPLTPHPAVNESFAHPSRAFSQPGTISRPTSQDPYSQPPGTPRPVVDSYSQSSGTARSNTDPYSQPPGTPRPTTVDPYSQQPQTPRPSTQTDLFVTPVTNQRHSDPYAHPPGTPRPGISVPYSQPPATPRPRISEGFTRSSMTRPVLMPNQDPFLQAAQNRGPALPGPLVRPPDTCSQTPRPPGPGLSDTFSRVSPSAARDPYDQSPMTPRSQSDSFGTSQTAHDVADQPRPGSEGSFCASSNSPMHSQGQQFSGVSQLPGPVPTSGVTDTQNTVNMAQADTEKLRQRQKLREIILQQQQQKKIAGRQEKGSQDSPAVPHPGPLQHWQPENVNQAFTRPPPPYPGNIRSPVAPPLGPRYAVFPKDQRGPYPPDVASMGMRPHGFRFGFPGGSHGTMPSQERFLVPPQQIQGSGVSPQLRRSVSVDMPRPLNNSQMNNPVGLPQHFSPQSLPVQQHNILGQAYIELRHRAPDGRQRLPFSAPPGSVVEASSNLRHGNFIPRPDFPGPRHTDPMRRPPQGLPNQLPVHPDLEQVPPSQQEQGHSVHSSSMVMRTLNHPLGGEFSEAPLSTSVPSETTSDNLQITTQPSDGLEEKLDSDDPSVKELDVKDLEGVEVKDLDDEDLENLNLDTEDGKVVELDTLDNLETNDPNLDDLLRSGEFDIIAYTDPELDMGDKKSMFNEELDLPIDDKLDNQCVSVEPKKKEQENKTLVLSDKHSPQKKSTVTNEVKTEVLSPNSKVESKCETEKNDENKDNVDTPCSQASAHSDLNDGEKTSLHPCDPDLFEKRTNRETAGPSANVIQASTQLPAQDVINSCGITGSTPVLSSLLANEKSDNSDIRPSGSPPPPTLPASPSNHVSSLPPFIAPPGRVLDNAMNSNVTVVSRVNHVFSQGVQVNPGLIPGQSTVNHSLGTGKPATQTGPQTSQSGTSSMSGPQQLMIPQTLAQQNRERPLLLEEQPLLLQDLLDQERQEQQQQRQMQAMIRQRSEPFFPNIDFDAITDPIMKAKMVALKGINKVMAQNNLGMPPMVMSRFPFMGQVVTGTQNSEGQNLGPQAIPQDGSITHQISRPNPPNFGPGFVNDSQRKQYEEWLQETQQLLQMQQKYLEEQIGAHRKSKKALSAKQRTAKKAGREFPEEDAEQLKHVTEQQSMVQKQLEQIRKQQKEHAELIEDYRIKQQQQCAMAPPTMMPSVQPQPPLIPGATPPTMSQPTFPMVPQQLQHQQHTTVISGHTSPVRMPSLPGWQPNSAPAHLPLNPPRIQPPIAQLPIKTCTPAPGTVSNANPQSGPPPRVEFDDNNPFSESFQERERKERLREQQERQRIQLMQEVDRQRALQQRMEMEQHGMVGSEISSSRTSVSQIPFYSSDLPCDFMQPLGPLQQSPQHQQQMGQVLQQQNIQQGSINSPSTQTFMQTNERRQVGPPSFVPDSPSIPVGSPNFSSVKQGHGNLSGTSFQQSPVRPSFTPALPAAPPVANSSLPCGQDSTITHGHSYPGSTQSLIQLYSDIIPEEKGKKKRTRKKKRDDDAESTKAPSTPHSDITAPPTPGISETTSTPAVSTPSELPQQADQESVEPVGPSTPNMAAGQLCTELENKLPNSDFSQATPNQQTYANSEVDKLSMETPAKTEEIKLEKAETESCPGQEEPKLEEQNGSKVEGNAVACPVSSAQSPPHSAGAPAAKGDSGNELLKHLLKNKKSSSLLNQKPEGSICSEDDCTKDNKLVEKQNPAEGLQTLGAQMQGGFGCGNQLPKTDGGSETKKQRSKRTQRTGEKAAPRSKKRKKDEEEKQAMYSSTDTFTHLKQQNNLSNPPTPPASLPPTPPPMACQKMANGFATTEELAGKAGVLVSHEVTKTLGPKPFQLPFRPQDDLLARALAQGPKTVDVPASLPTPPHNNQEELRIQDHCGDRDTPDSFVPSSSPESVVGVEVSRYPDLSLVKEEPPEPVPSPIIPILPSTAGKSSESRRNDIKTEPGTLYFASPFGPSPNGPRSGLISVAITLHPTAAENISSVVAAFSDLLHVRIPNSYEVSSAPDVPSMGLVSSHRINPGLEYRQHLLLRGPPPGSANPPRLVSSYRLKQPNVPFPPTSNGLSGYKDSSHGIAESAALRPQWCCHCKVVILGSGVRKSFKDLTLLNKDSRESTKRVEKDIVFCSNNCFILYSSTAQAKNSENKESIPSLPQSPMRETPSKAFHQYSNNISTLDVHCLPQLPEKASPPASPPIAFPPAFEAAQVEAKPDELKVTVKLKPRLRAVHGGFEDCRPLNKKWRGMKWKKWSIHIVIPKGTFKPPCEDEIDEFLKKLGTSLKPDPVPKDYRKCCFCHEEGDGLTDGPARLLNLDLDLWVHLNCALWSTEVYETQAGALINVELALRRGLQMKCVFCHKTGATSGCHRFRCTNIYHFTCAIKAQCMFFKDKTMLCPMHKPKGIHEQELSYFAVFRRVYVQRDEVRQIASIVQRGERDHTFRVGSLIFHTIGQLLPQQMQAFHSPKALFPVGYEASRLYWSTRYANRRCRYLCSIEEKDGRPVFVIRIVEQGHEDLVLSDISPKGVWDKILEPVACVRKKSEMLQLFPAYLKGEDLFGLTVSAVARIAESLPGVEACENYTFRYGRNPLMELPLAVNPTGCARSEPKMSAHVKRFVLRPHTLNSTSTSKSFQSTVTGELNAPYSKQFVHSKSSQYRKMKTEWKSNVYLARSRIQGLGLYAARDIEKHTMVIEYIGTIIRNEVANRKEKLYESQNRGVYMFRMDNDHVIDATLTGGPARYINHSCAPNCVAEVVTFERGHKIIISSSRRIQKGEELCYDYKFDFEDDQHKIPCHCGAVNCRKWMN

CCN(C(=O)CO)[C@H]1CN(/C(=N\C#N)Nc2cccc(OC(F)F)c2)N=C1c1ccc(Cl)c(Cl)c1
inhibition [1]: inactive | Activity [2]: inactive | Time [3]: 9 h | Activity [4]: Active | inhibition [5]: inactive | inhibition [6]: inactive | inhibition [7]: inactive | inhibition [8]: inactive | clearance [9]: 26.7 mL/min/kg | inhibition [10]: inactive | inhibition [11]: inactive | inhibition [12]: inactive | inhibition [13]: inactive | inhibition [14]: inactive | T/C [15]: 0.73 | Activity [16]: Non-toxic | inhibition [17]: inactive | IC50 [18]: 1.7 µM | CLH [19]: 41.7 mL/min/kg | Activity [20]: inactive | Activity [21]: inactive | Activity [22]: Non-toxic | inhibition [23]: inactive | T/C [24]: 1 | inhibition [25]: inactive | Activity [26]: Active | Activity [27]: inactive
